Some results are limits rather than exact numbers.

The source of these data is ChEMBL document CHEMBL1144277, “Acyl sulfonamide anti-proliferatives. Part 2: activity of heterocyclic sulfonamide derivatives” (Bioorg Med Chem Lett, 2005).

Assay [1] can be described thus: Inhibitory concentration against Vascular Endothelial Growth Factor dependent Human Umbilical Vascular Endothelial Cells (VEGF-HUVEC). Format: functional. The gist of the method:
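Anti-proliferative IC50 measured in HUVEC whose growth depends on VEGF; reported values are means of at least three experiments.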

Assay [2] relates to HCT-116. The experiment in a line: Zone of inhibition by the compound against HCT116 human tumor cells at dose of 200 ug/disk. The class given is functional. The gist of the method: (§1)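 HCT116 colon carcinoma cells in a soft-agar disk diffusion assay, giving a qualitative measure of cytotoxicity. The test agent is applied on a disk at the stated µg per disk. The zone of inhibition is read in zone units (200 units = 6.5 mm), and a zero zone means no inhibition.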

Assay [3] relates to L1210. The experiment in a line: Zone of inhibition by the compound against L1210 Cells at dose of 210 ug/disk; Range 0-60. The class given is functional, Mus musculus. The gist of the method:
(§2)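 Soft-agar disk diffusion assay on L1210 leukemia cells or normal fibroblasts, with the agent applied on a disk at the stated µg per disk. The zone of inhibition is recorded in zone units (200 units = 6.5 mm), and a zero zone denotes no inhibition.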

Assay [4] is described as follows: Zone of inhibition by the compound against Normal fibroblasts at dose of 210 ug/disk; Range 0-330. Format: functional. A digest of the protocol: as §2
The subject of assay [5] is HCT-116. The experiment in a line: Zone of inhibition by the compound against HCT116 human tumor cells at dose of 210 ug/disk. The class given is functional. A digest of the protocol:
as §1

Assay [6] can be described thus: Zone of inhibition by the compound against Normal fibroblasts at dose of 210 ug/disk; Range 0-400. Format: functional. A digest of the protocol: as §2
In assay [7] the test system is L1210. The experiment in a line: Zone of inhibition by the compound against L1210 Cells at dose of 210 ug/disk; No inhibition. The class given is functional, Mus musculus. The gist of the method: as §2
Assay [8] is described as follows: Zone of inhibition by the compound against Normal fibroblasts at dose of 210 ug/disk; Range 0-370. Format: functional. A digest of the protocol:
as §2

Assay [9] deals with L1210. The experiment in a line: Zone of inhibition by the compound against L1210 Cells at dose of 210 ug/disk;. Format: functional, Mus musculus. The gist of the method: as §2
Assay [10] is described as follows: Zone of inhibition by the compound against Normal fibroblasts at dose of 210 ug/disk; Range 0-270. The class given is functional. The gist of the method: as §2
Assay [11] concerns L1210. The experiment in a line: Zone of inhibition by the compound against L1210 Cells at dose of 210 ug/disk; Range 200-270. Format: functional, Mus musculus. The gist of the method:
as §2

In assay [12] the test system is HCT-116. The experiment in a line: Zone of inhibition by the compound against HCT116 human tumor cells at dose of 210 ug/disk; Range 470-530. The class given is functional. A digest of the protocol:
as §1

Assay [13] in a line: Zone of inhibition by the compound against Normal fibroblasts at dose of 190 ug/disk; Range 0-350. Format: functional. The gist of the method: as §2
The test system of assay [14] is L1210. The experiment in a line: Zone of inhibition by the compound against L1210 Cells at dose of 190 ug/disk; No inhibition. Format: functional, Mus musculus. The gist of the method: as §2
The test system of assay [15] is HCT-116. The experiment in a line: Zone of inhibition by the compound against HCT116 human tumor cells at dose of 190 ug/disk. Format: functional. A digest of the protocol: as §1
Assay [16] concerns HCT-116. The experiment in a line: Zone of inhibition by the compound against HCT116 human tumor cells at dose of 115 ug/disk. The class given is functional. The gist of the method:
as §1

Assay [17] can be described thus: Zone of inhibition by the compound against Normal fibroblasts at dose of 200 ug/disk; Range 0-400. The class given is functional. The gist of the method:
as §2

Assay [18] concerns L1210. The experiment in a line: Zone of inhibition by the compound against L1210 Cells at dose of 200 ug/disk; No inhibition. Format: functional, Mus musculus. The gist of the method: as §2
Assay [19] deals with L1210. The experiment in a line: Zone of inhibition by the compound against L1210 Cells at dose of 200 ug/disk; Range 0-250. The class given is functional, Mus musculus. A digest of the protocol:
as §2

As to `O=C(NS(=O)(=O)c1ccc2cc[nH]c2c1)c1ccc(Cl)cc1Cl`, in [1], the IC50 (in general, the concentration at which inhibition is half-maximal) turned out to be 1870 nM. The compound `CCc1ncc(S(=O)(=O)NC(=O)c2ccc(Cl)cc2Cl)s1` gave an IC50 in assay [1] of 600 nM. With `COc1ncc(S(=O)(=O)NC(=O)c2ccc(Cl)cc2Cl)s1`, the IC50 in [1] came out at 540 nM. Turning to `O=C(NS(=O)(=O)c1ccc(Cl)c(Cl)c1)c1ccc(Cl)cc1Cl`, the Zone of inhibition in the assay with HCT-116 [2] is 560 zone of inhibition units. Take `Cc1ccc(S(=O)(=O)NC(=O)c2ccc(Cl)cc2Cl)s1`: in assay [1], the IC50 is 600 nM.

`O=C(NS(=O)(=O)c1cc(Cl)cs1)c1ccc(Cl)cc1Cl` yielded an IC50 in [1] of 390 nM. In assay [1], `O=C(NS(=O)(=O)c1cccc2sccc12)c1ccc(Cl)cc1Cl` gave an IC50 of 3300 nM. Consider `CN1CCc2ccc(S(=O)(=O)NC(=O)c3ccc(Cl)cc3Cl)cc21`, for which the Zone of inhibition in the assay on L1210 [3] is 60 zone of inhibition units; in assay [4], 330 zone of inhibition units; in the assay on HCT-116 [5] it was 630 zone of inhibition units. For the same compound, in assay [1], the IC50 turned out to be 1540 nM.

In the case of `O=C(NS(=O)(=O)c1ccc2c(c1)CCO2)c1ccc(Cl)cc1Cl`, the Zone of inhibition was 400 zone of inhibition units in [6], 680 zone of inhibition units in the assay on HCT-116 [5] and 0 zone of inhibition units with L1210 [7]. Moreover, the IC50 in [1] was found to be 430 nM. For `COc1ccc(S(=O)(=O)NC(=O)c2ccc(Cl)cc2Cl)s1`, in assay [1], the IC50 was 680 nM. Still for that read-out and setting: next, `O=C(NS(=O)(=O)c1cc(Cl)c(Br)s1)c1ccc(Cl)cc1Cl`: 760 nM. On the same count and under the same terms, next, `O=C(NS(=O)(=O)c1ccc2ccsc2c1)c1ccc(Cl)cc1Cl`: 640 nM.

For the compound `O=C(NS(=O)(=O)c1cc2ccccc2s1)c1ccc(Cl)cc1Cl`, the Zone of inhibition in assay [8] is 370 zone of inhibition units; in the assay on L1210 [9], 100 zone of inhibition units; with HCT-116 [5], 500 zone of inhibition units. This compound registered an IC50 in assay [1] of 960 nM. The compound `O=C(NS(=O)(=O)c1ccsc1)c1ccc(Cl)cc1Cl` had an IC50 in assay [1] of 1270 nM.

For the compound `O=C(NS(=O)(=O)c1ccc2ccccc2c1)c1ccc(Cl)cc1Cl`, the values for the Zone of inhibition (in assay [10]; in the assay with L1210 [11]; in the assay with HCT-116 [12]) were 270 zone of inhibition units, 270 zone of inhibition units and 530 zone of inhibition units, respectively. Besides, the IC50 in assay [1] was 800 nM.

`O=C(NS(=O)(=O)c1cccs1)c1ccc(Cl)cc1Cl`: the Zone of inhibition in assay [13] was 350 zone of inhibition units; in the assay on L1210 [14], 0 zone of inhibition units; in the assay with HCT-116 [15], 490 zone of inhibition units. Further, in [1], the midpoint of inhibition, the IC50, lay at 540 nM. On to `O=C(NS(=O)(=O)c1cccc2cc[nH]c12)c1ccc(Cl)cc1Cl`, for which the midpoint of inhibition in assay [1], the IC50, lay at 3040 nM.

For the compound `Cc1csc(S(=O)(=O)NC(=O)c2ccc(Cl)cc2Cl)c1`, in [1], 700 nM corresponded to half-maximal inhibition (IC50). The same measure, in the same setting: next, `Cc1ncc(S(=O)(=O)NC(=O)c2ccc(Cl)cc2Cl)s1`: 1180 nM. Take `O=C(NS(=O)(=O)c1ccccc1)c1ccc(Cl)cc1Cl`: the Zone of inhibition in the assay on HCT-116 [16] was 700 zone of inhibition units. `O=C(NS(=O)(=O)c1ccc2ccoc2c1)c1ccc(Cl)cc1Cl` came in with an IC50 in [1] of 590 nM.

In turn, `CCc1nc(S(=O)(=O)NC(=O)c2ccc(Cl)cc2Cl)c[nH]1` showed an IC50 in [1] of more than 20000 nM. Still for that read-out and setting: next, `CCc1ccc(S(=O)(=O)NC(=O)c2ccc(Cl)cc2Cl)s1`: 310 nM. On to `O=C(NS(=O)(=O)c1ccc(Cl)s1)c1ccc(Cl)cc1Cl`, for which the IC50 in [1] came to 360 nM. `O=C(NS(=O)(=O)c1cccc2ccoc12)c1ccc(Cl)cc1Cl` gave an IC50 in [1] of 5210 nM.

As for `O=C(NS(=O)(=O)c1ccc2c(c1)OCO2)c1ccc(Cl)cc1Cl`, the Zone of inhibition was 400 zone of inhibition units in assay [17], 610 zone of inhibition units in the assay with HCT-116 [2] and 0 zone of inhibition units in the assay on L1210 [18]. The same compound displayed an IC50 in assay [1] of 480 nM.

In turn, `N#Cc1ccc(S(=O)(=O)NC(=O)c2ccc(Cl)cc2Cl)s1` yielded an IC50 in assay [1] of 3160 nM. Turning to `O=C(NS(=O)(=O)c1ccc2sccc2c1)c1ccc(Cl)cc1Cl`, 620 nM corresponded to half-maximal inhibition in [1] (IC50). In the case of `O=C(NS(=O)(=O)c1cc(Br)c(Br)s1)c1ccc(Cl)cc1Cl`, in assay [1], the IC50 was 220 nM. For `O=C(NS(=O)(=O)c1ccc2c(c1)OCCO2)c1ccc(Cl)cc1Cl`, the Zone of inhibition in assay [17] was 400 zone of inhibition units; in the assay with L1210 [19], 250 zone of inhibition units; in the assay on HCT-116 [2], 580 zone of inhibition units. Besides, the IC50 in assay [1] came to 400 nM. `O=C(NS(=O)(=O)c1cc(Br)cs1)c1ccc(Cl)cc1Cl`: the IC50 in assay [1] was 600 nM. Consider `O=C(NS(=O)(=O)c1ccc(Cl)cc1)c1ccc(Cl)cc1Cl`, for which the Zone of inhibition in the assay on HCT-116 [2] was 660 zone of inhibition units. On to `O=C(NS(=O)(=O)c1cc2ccccc2o1)c1ccc(Cl)cc1Cl`, for which the IC50 in [1] turned out to be 970 nM.

`COC(=O)c1ccc(S(=O)(=O)NC(=O)c2ccc(Cl)cc2Cl)s1`: in assay [1], the IC50 was determined as 1390 nM. Turning to `O=C(NS(=O)(=O)c1cccc2ccsc12)c1ccc(Cl)cc1Cl`, inhibition in assay [1] was half-maximal at 4160 nM (IC50). Regarding `O=C(NS(=O)(=O)c1cnc(Cl)s1)c1ccc(Cl)cc1Cl`, it took 1090 nM to reach half-maximal inhibition in assay [1] (IC50).
